Experimental data from ChEMBL document CHEMBL4513216, “Probing the Open Global Health Chemical Diversity Library for Multistage-Active Starting Points for Next-Generation Antimalarials” (ACS Infect Dis, 2020).

Test: Toxicity liver stage against HepG2, at 10uM
Format: cell-based
Design: test concentration 10 uM, cell line HepG2-A16-CD81EGFP
Conditions: human, HepG2-A16-CD81EGFP cells; read-out: INHIBITION
In short: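 Uninfected HepG2-A16-CD81EGFP cells, 3 × 10^3 per well, 1536-well, plated on prespotted compound at 10 μM final, parasite-free screening media added to match infected plates; puromycin 10 μM positive, DMSO 0.5% negative; run in parallel with 48 h PbLuc assay at 37 °C, 5% CO2; viability by CellTiter-Glo luminescence, normalized to controls.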

Structure (SMILES) | cytotoxicity at 10 µM [%]
CC(C)(C)c1c[nH]c([C@@H]2COCCN2C2CCOCC2)n1 | -5.8
CO[C@H]1COCCN(C(=O)c2ccno2)C1 | 2.42
O=C(NC[C@H]1C[C@@H]2CCN1C[C@@H]2CN1CCCCC1)c1ccco1 | 7.32
CCN1CC(COc2ccccc2)Oc2ncccc2S1(=O)=O (stereo not given) | -0.947
Cn1nnc2c(sc3nc(N4CCOCC4)c4c(c32)CCC4)c1=O | -12.4
COC(=O)CNC(=O)Cn1ccc2ccc(F)cc21 | -1.33
Cc1cc(S(=O)(=O)NCC(O)c2sccc2C)ccc1F (stereo not given) | -1.81
NC(=O)C1CCN(C(=O)c2ccc(Cn3cc(Br)cn3)cc2)CC1 | -6.24
O=C(Cn1ccnc1)N1CC[C@H](Oc2cccc(F)c2)[C@@H](O)CC1 | -0.59
CC(=O)N1CCC(Cc2cccc(-c3ccnn3C)n2)CC1 | 6.3
OCCN1CCC(Cc2nccs2)CC1 | 5.97
Cc1cc(-c2cc(N)c(=O)n(CC(=O)NC3CCCCC3)n2)c(C)o1 | 6.79
CC(=O)c1cccc(NC(=O)CN2CCCCC2C)c1 (stereo not given) | -0.684
Cc1cc(C)n(-c2cncc(N3CCN(C(=O)C(C)C)CC3)n2)n1 | -2.9
CCS(=O)(=O)CC(=O)N1CCCC1c1noc(C2CC2)n1 (stereo not given) | -12.9
Cc1csc(CNC(=O)NC2CCCc3c2cnn3CCO)n1 (stereo not given) | 13.7
COc1cc(NC(=O)c2ccc(C)c(F)c2)c(C(=O)N(C)C)cc1OC | 2.82
CCc1nnc2n1CCN(C(=O)c1cnc(C3CC3)s1)C2 | 9.21
CC(C)N(C)CC(=O)NCC(O)c1cc2ccccc2s1 (stereo not given) | -3.91
CC(=O)NC1CCCN(C(=O)CNc2cccc(C)c2Cl)C1 (stereo not given) | -4.69
COc1nn(C)c2c1CCCN(C(=O)c1c[nH]cn1)C2 | -100
CN(Cc1cccnc1)C[C@H]1OC[C@@H]2CCN(c3ncccn3)C[C@@H]21 | -108
Cn1ccnc1CN1CCN(Cc2ccncc2)[C@@H]2CS(=O)(=O)C[C@@H]21 | 1.5

Structure (SMILES) | cytotoxicity at 10 µM [%]
OC1(CN2CCCC2)CCCN(c2ncnc3[nH]cnc23)C1 (stereo not given) | 11.3
Cn1cc(C(=O)N2CCC(c3ncc[nH]3)CC2)cn1 | -5.42
O=C(O)c1cnc(N2CC[C@H](N3CCOCC3)[C@H](CCCO)C2)c(Cl)c1 | 4.6
CCCc1nc(C(=O)N(C)Cc2cnn(-c3cccc(OC)c3)c2)cs1 | 6.39
COc1cc2c(cc1CN1CCCCC1CN1CCOCC1)CCC2 (stereo not given) | -4.57
CN(Cc1ccco1)C(=O)Nc1cc(C(F)(F)F)c[nH]c1=O | 2.79
CCn1ccnc1CN1CCN(CCOc2ccccc2C#N)CC1 | -8.21
COc1ccc(OCCN2CCN(Cc3nccn3C)CC2)cc1 | -6.25
CCc1cnc(CN(C(C)=O)C2CCN(CCc3ccccn3)C2)o1 (stereo not given) | -2.72
CCc1ccc(S(=O)(=O)Nc2cc(C(=O)O)ccc2F)s1 | -8.27
N#CCCN(C(=O)CN1CCCC1c1cccs1)c1ccccc1F (stereo not given) | -9.1
COc1c(C2CCCN2C(=O)c2nccnc2N)c(C)nn1C (stereo not given) | -5.55
CN(Cc1ccc2c(c1)OCO2)Cc1nc2c(cnn2C)c(=O)[nH]1 | -3.63
O=C(NCC1CC1)N1CCN(Cc2ccc3c(c2)OCCO3)CC1 | -4.3
O=C(CN1CC(n2cccn2)C1)NCCc1c[nH]c2ccccc12 | -4.74
Cc1cccc(N2CCN(C(=O)Nc3cnn(CC(N)=O)c3)CC2)c1 | -8.31
Cc1noc2ncc(C(=O)NCC3CCN(C(C)C)C3)cc12 (stereo not given) | -12.4
CCn1cc(NC(=O)NCC(c2cccs2)N(C)C)cn1 (stereo not given) | -2.66
CCc1nc2n(n1)CC(NCC(=O)Nc1cc(C)on1)CC2 (stereo not given) | -7.21
CN(C)c1ccc(NC(=O)NCc2ccccn2)cn1 | -3.34
COC1COC2(CCN(CC3CCOCC3)CC2)C1 (stereo not given) | -110
O=C(CSc1nc2n[nH]cc2c(=O)n1-c1ccccc1)N1CCOCC1 | -8.21
